The source of these data is ChEMBL document CHEMBL1144240, “Binding is not enough: flexibility is needed for photocrosslinking of Lck kinase by benzophenone photoligands” (Bioorg Med Chem, 2008).

The EC50 is the concentration giving half of the maximal effect. In general, IC50 refers to the concentration needed to halve the response being measured. Lower therefore signals greater potency.

Series [1] addresses T1, Tyrosine-protein kinase Lck (Homo sapiens, UniProt P06239). Description: Inhibition of Lck by luciferase based assay. In short, it runs like this:
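Lck (prediluted to 46 ng/µl) was mixed with Src substrate peptide (0.25 mM stock) in 50 mM HEPES pH 7.3, 2.5 mM DTT, 0.01% Triton X-100 and 10 mM MgCl2, plus ligand at various concentrations. Reaction was started with 100 µM ATP stock and run 1 h at room temperature. Residual ATP was read by Kinase-Glo Plus luminescence after 10 min. IC50 with 95% CI from sigmoidal fit, n = 2 or 3.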

The target in series [2] is T1, Tyrosine-protein kinase Lck. Description: Binding affinity to Lck assessed as photolabeling efficiency by Western blot analysis. Put shortly:
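Lck was photocrosslinked with each ligand at 0, 3, 9, 18, 36, 90 and 180 µM. Labeled-band intensities were plotted against probe concentration. EC50 (ligand concentration giving 50% of maximal labeling) and its 95% CI were obtained by sigmoidal dose-response fitting of triplicate trials (n = 3).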
Target sequence in this assay (P06239 whole entry): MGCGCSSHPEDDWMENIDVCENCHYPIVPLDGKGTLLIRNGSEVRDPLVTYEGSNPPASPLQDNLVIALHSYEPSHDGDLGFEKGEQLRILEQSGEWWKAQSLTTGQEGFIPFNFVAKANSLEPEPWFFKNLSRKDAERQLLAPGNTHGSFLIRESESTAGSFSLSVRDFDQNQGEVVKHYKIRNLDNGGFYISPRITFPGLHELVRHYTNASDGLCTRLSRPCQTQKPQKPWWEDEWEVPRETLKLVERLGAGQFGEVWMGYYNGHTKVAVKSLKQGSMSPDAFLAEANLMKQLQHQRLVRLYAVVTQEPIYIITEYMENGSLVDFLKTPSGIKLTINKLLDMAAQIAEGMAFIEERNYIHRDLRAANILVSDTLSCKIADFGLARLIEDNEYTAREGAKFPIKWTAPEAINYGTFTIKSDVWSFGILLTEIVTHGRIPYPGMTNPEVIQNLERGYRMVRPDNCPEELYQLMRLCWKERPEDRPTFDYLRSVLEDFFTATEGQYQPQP

A short description of series [3]: Chemical stability after 30 mins of UV irradiation by RP-HPLC. It counts as physicochemical. The settings on record: read-out: Stability. Put shortly: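 Free ligands in buffer solution were irradiated under a UV-A lamp (λmax 350 nm). Aliquots were taken at 0, 10 and 30 min, and intact ligand was quantified by HPLC with UV detection at 280 nm.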
Series [4] deals with T1, Tyrosine-protein kinase Lck. Description: Binding affinity to Lck assessed as photolabeling efficiency in presence of ATP-competitive Lck inhibitor by Western blot.
Target sequence in this assay (P06239 2-509 limits assumed): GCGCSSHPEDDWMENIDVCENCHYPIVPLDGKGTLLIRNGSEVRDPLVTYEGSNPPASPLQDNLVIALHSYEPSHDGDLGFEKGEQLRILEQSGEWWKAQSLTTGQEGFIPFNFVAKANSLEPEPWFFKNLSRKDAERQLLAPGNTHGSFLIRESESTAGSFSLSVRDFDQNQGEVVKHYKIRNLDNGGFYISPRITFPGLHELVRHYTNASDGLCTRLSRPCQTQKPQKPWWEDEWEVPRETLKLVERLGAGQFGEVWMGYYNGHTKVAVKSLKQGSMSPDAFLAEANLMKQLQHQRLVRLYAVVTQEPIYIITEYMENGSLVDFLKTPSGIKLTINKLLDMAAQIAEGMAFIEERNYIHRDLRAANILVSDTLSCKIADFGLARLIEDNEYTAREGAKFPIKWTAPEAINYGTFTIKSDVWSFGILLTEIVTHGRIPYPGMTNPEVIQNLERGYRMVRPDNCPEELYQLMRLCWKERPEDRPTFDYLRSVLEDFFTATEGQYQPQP

Active and inactive are the calls of the source. No cut-off for these calls is given here. Some results are limits rather than exact numbers.

As for `Nc1ncnc2c1ncn2CC(=O)N(CCNC(=O)CCCNC(=O)[C@H](Cc1ccc(C(=O)c2ccccc2)cc1)NC(=O)CCCNC(=O)CCCC[C@@H]1SC[C@@H]2NC(=O)N[C@@H]21)CC(=O)NCC(=O)O`, the result in series [1] and in series [4] was inactive. In addition, the concentration giving a half-maximal response (EC50) in series [2] was 4.4 µM. Moreover, the remaining at 0.5 h in series [3] was determined as 70%.

Consider `Nc1ncnc2c1ncn2CC(=O)N(CCNC(=O)[C@@H](CCC(=O)O)NC(=O)[C@H](Cc1ccc(C(=O)c2ccccc2)cc1)NC(=O)CCCNC(=O)CCCC[C@@H]1SC[C@@H]2NC(=O)N[C@@H]21)CC(=O)NCC(=O)O`, for which the result in series [1] and in series [4] was inactive. In series [2], the EC50 stood at 18.4 µM. Also, in series [3], the remaining at 0.5 h worked out at 70%.

As for `Nc1ncnc2c1ncn2CC(=O)N(CCNC(=O)[C@H]1CCCCN1C(=O)[C@H](Cc1ccc(C(=O)c2ccccc2)cc1)NC(=O)CCCNC(=O)CCCC[C@@H]1SC[C@@H]2NC(=O)N[C@@H]21)CC(=O)NCC(=O)O`, in series [1], the outcome was inactive. The concentration for a half-maximal effect (EC50) in series [2] is > 150 µM. Moreover, the remaining at 0.5 h in series [3] was found to be 70%.

On to `Nc1ncnc2c1ncn2CC(=O)N(CCNC(=O)CNC(=O)[C@H](Cc1ccc(C(=O)c2ccccc2)cc1)NC(=O)CCCNC(=O)CCCC[C@@H]1SC[C@@H]2NC(=O)N[C@@H]21)CC(=O)NCC(=O)O`, for which the outcome in series [1] and in series [4] was inactive. Further, the EC50 in series [2] worked out at 14.4 µM. For the same molecule, the remaining at 0.5 h in series [3] turned out to be 70%.

Turning to `Nc1ncnc2c1ncn2CC(=O)N(CCNC(=O)[C@H]1CCCN1C(=O)[C@H](Cc1ccc(C(=O)c2ccccc2)cc1)NC(=O)CCCNC(=O)CCCC[C@@H]1SC[C@@H]2NC(=O)N[C@@H]21)CC(=O)NCC(=O)O`, in series [1], the half-inhibitory concentration (IC50) worked out at 50 µM. In addition, in series [2], the EC50 is > 150 µM. The remaining at 0.5 h in series [3] is 70%.

Turning to `Nc1ncnc2c1ncn2CC(=O)N(CCNC(=O)[C@@H](CO)NC(=O)[C@H](Cc1ccc(C(=O)c2ccccc2)cc1)NC(=O)CCCNC(=O)CCCC[C@@H]1SC[C@@H]2NC(=O)N[C@@H]21)CC(=O)NCC(=O)O`, the IC50 in series [1] was 50 µM. Further, the EC50 in series [2] turned out to be 23.3 µM. Moreover, the remaining at 0.5 h in series [3] came to 70%. For the same molecule, in series [4], the outcome was inactive.
